{"source": "ChEMBL document CHEMBL4359864", "about": "“The synthesis and in vitro biological evaluation of novel fluorinated tetrahydrobenzo[j]phenanthridine-7,12-diones against Mycobacterium tuberculosis” (Eur J Med Chem, 2019)", "key": {"Escherichia coli": {"system": "Escherichia coli", "test": "Antibacterial activity against Escherichia coli ATCC 8739 incubated for 24 hrs by resazurin dye based fluorimetric assay", "assay_type": "functional, organism-based", "details": "ATCC 8739, ATCC 8739, 24 h", "in_short": "(§1)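 Resazurin microtiter assay: compounds from 10 mM DMSO stock, twofold serial dilutions from 64 µM final in growth medium, in triplicate. Inoculum from frozen glycerol stocks. Exposure 24 h, or 7 days for Mtb H37Ra (7H9 + 0.5% glycerol + 10% OADC). Then 0.01% resazurin was added and plates were incubated at 37°C until pink. Fluorescence read at ex 550/em 590 nm; mean of triplicates.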"}, "Pseudomonas aeruginosa": {"system": "Pseudomonas aeruginosa", "test": "Antibacterial activity against Pseudomonas aeruginosa ATCC 9027 incubated for 24 hrs by resazurin dye based fluorimetric assay", "assay_type": "functional, organism-based", "details": "ATCC 9027, 24 h", "in_short": "as §1"}, "Klebsiella pneumoniae": {"system": "Klebsiella pneumoniae", "test": "Antibacterial activity against Klebsiella pneumoniae ATCC 13883 incubated for 24 hrs by resazurin dye based fluorimetric assay", "assay_type": "functional, organism-based", "details": "ATCC 13883, 24 h", "in_short": "as §1"}, "Enterococcus faecium": {"system": "Enterococcus faecium", "test": "Antibacterial activity against Enterococcus faecium ATCC 19434 incubated for 24 hrs by resazurin dye based fluorimetric assay", "assay_type": "functional, organism-based", "details": "ATCC 19434, 24 h", "in_short": "as §1"}, "Staphylococcus aureus": {"system": "Staphylococcus aureus", "test": "Antibacterial activity against Staphylococcus aureus ATCC 6538 incubated for 24 hrs by resazurin dye based fluorimetric assay", "assay_type": "functional, organism-based", "details": "ATCC 6538, 24 h", "in_short": "as §1"}, "Streptococcus pneumoniae": {"system": "Streptococcus pneumoniae", "test": "Antibacterial activity against Streptococcus pneumoniae ATCC BAA-334 incubated for 24 hrs by resazurin dye based fluorimetric assay", "assay_type": "functional, organism-based", "details": "ATCC BAA-334, 24 h", "in_short": "as §1"}, "[1]": {"system": "Mycobacterium tuberculosis", "test": "Antibacterial activity against Mycobacterium tuberculosis H37Ra ATCC 25177 incubated for 7 days by resazurin dye based fluorimetric assay", "assay_type": "functional, organism-based", "details": "H37Ra ATCC 25177, 168 h", "in_short": "as §1"}, "[2]": {"system": "Mycobacterium tuberculosis", "test": "Antimycobacterial activity against Mycobacterium tuberculosis H37Ra lux incubated for 7 days by luminometric assay", "assay_type": "functional, organism-based", "details": "168 h", "in_short": "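Twofold serial dilutions in 7H9/OADC/glycerol, in triplicate, inoculated with a suspension of 10.000 RLU per mL. After 7 days, n-decanal (1% v/v in ethanol) was added and luminescence read. IC50 and MIC (90% growth reduction) were derived from the mean of triplicates.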"}, "[3]": {"test": "Cytotoxicity against mouse J774A.1 cells assessed as reduction in cell viability incubated for 24 hrs by neutral red uptake assay", "assay_type": "cell-based, J774.A1", "in_short": "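J774A.1 cells in DMEM + 10% iFCS, 37°C, 5% CO2, seeded at 40.000 cells/well and left overnight. Twofold dilutions from 128 µM final; 24 h exposure. Neutral red uptake for 3 h, dye extracted with 1:1 ethanol/acetic acid, OD read at 530 nm (reference 620 nm). CC50 = 50% reduction in uptake; mean of triplicates.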"}, "[4]": {"test": "Selectivity index, ratio of […] for cytotoxicity against mouse J774A.1 cells", "assay_type": "toxicity, cell-based", "details": "read-out: Selectivity Index"}, "Mycobacterium marinum": {"system": "Mycobacterium marinum", "test": "Antimycobacterial activity against Mycobacterium marinum NCTC 2275 by resazurin dye based fluorimetric assay", "assay_type": "functional, organism-based", "in_short": "(§2)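 Resazurin microtiter method as for the bacterial panel. Mycobacteria grown in 7H9 with 10% OADC and 0.5% glycerol; for BCG, 0.05% Tween 80 replaced the glycerol. Cultures were sonicated and needle-passed to single cells. Incubation at 37°C, or 32°C for M. marinum. Fluorescence read at ex 550/em 590 nm; mean of triplicates.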"}, "[5]": {"test": "Antimycobacterial activity against Mycobacterium avium subsp. avium ATCC 25291 by resazurin dye based fluorimetric assay", "assay_type": "functional", "in_short": "as §2"}, "CYP450 [6]": {"target": "T1, CYP450 (Homo sapiens, UniProt P04798+P05177+P05181+P08684+P10632+P10635+P11509+P11712+P13584+P20813+P20815+P20853+P24462+P24903+P33260+P33261+P51589+P78329+P98187+Q02928+Q08477+Q16678+Q16696+Q5TCH4+Q6VVX0+Q7Z449+Q8TAV3+Q96SQ9+Q9HB55)", "test": "Microsomal stability in human liver microsomes assessed as CYP450-mediated metabolism by measuring compound remaining at 5 uM and measured for 15 mins in presence of NADPH by UPLC-MS/MS analysis (reference value: 100%)", "assay_type": "ADME", "details": "read-out: Stability", "in_short": "(§3)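 Compound at 5 µM with 0.5 mg/mL liver microsomes in PBS. Phase I was started with 1 mM NADPH; phase II used 2 mM UDPGA. Diclofenac served as reference. Samples taken at 0, 15, 30 and 60 min were quenched in ice-cold acetonitrile, centrifuged at 4°C and analysed by LC-MS. Mean of at least two replicates ± SD.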"}, "CYP450 [7]": {"target": "T1, CYP450", "test": "Microsomal stability in human liver microsomes assessed as CYP450-mediated metabolism by measuring compound remaining at 5 uM and measured for 30 mins in presence of NADPH by UPLC-MS/MS analysis (reference value: 100%)", "assay_type": "ADME", "details": "read-out: Stability", "in_short": "as §3"}, "CYP450 [8]": {"target": "T1, CYP450", "test": "Microsomal stability in human liver microsomes assessed as CYP450-mediated metabolism by measuring compound remaining at 5 uM and measured for 60 mins in presence of NADPH by UPLC-MS/MS analysis (reference value: 100%)", "assay_type": "ADME", "details": "read-out: Stability", "in_short": "as §3"}, "UGT [9]": {"target": "T2, UGT (Homo sapiens, UniProt O60656+O75310+O75795+P06133+P0DTE4+P0DTE5+P16662+P19224+P22309+P22310+P35503+P35504+P36537+P54855+Q6UWM9+Q9BY64+Q9HAW7+Q9HAW8+Q9HAW9)", "test": "Microsomal stability in human liver microsomes assessed as UGT-mediated metabolism by measuring compound remaining at 5 uM and measured for 15 mins in presence of UDPGA by UPLC-MS/MS analysis (reference value: 100%)", "assay_type": "ADME", "details": "read-out: Stability", "in_short": "as §3"}, "UGT [10]": {"target": "T2, UGT", "test": "Microsomal stability in human liver microsomes assessed as UGT-mediated metabolism by measuring compound remaining at 5 uM and measured for 30 mins in presence of UDPGA by UPLC-MS/MS analysis (reference value: 100%)", "assay_type": "ADME", "details": "read-out: Stability", "in_short": "as §3"}, "UGT [11]": {"target": "T2, UGT", "test": "Microsomal stability in human liver microsomes assessed as UGT-mediated metabolism by measuring compound remaining at 5 uM and measured for 60 mins in presence of UDPGA by UPLC-MS/MS analysis (reference value: 100%)", "assay_type": "ADME", "details": "read-out: Stability", "in_short": "as §3"}, "CYP450 [12]": {"system": "CYP450", "test": "Microsomal stability in mouse liver microsomes assessed as CYP450-mediated metabolism by measuring compound remaining at 5 uM and measured for 15 mins in presence of NADPH by UPLC-MS/MS analysis (reference value: 100%)", "assay_type": "ADME", "details": "read-out: Stability", "in_short": "as §3"}, "CYP450 [13]": {"system": "CYP450", "test": "Microsomal stability in mouse liver microsomes assessed as CYP450-mediated metabolism by measuring compound remaining at 5 uM and measured for 30 mins in presence of NADPH by UPLC-MS/MS analysis (reference value: 100%)", "assay_type": "ADME", "details": "read-out: Stability", "in_short": "as §3"}, "CYP450 [14]": {"system": "CYP450", "test": "Microsomal stability in mouse liver microsomes assessed as CYP450-mediated metabolism by measuring compound remaining at 5 uM and measured for 60 mins in presence of NADPH by UPLC-MS/MS analysis (reference value: 100%)", "assay_type": "ADME", "details": "read-out: Stability", "in_short": "as §3"}, "UGT [15]": {"system": "UGT", "test": "Microsomal stability in mouse liver microsomes assessed as UGT-mediated metabolism by measuring compound remaining at 5 uM and measured for 15 mins in presence of UDPGA by UPLC-MS/MS analysis (reference value: 100%)", "assay_type": "ADME", "details": "read-out: Stability", "in_short": "as §3"}, "UGT [16]": {"system": "UGT", "test": "Microsomal stability in mouse liver microsomes assessed as UGT-mediated metabolism by measuring compound remaining at 5 uM and measured for 30 mins in presence of UDPGA by UPLC-MS/MS analysis (reference value: 100%)", "assay_type": "ADME", "details": "read-out: Stability", "in_short": "as §3"}, "UGT [17]": {"system": "UGT", "test": "Microsomal stability in mouse liver microsomes assessed as UGT-mediated metabolism by measuring compound remaining at 5 uM and measured for 60 mins in presence of UDPGA by UPLC-MS/MS analysis (reference value: 100%)", "assay_type": "ADME", "details": "read-out: Stability", "in_short": "as §3"}}, "data": [{"smiles": "O=C1C2=C(C(=O)c3c1cnc1cc(F)ccc31)C1CCC2C1", "note": "(stereo not given)", "values": [{"measurement": "IC50", "setting": "Escherichia coli", "value": "> 64", "unit": "µM"}, {"measurement": "IC50", "setting": "Pseudomonas aeruginosa", "value": "> 64", "unit": "µM"}, {"measurement": "IC50", "setting": "Klebsiella pneumoniae", "value": "> 64", "unit": "µM"}, {"measurement": "IC50", "setting": "Enterococcus faecium", "value": "> 64", "unit": "µM"}, {"measurement": "IC50", "setting": "Staphylococcus aureus", "value": "> 64", "unit": "µM"}, {"measurement": "IC50", "setting": "Streptococcus pneumoniae", "value": "32 to 64", "unit": "µM"}, {"measurement": "IC50", "setting": "[1]", "value": "1 to 2", "unit": "µM"}, {"measurement": "IC50", "setting": "[2]", "value": 1.8, "unit": "µM"}, {"measurement": "MIC90", "setting": "[2]", "value": 10.2, "unit": "µM"}, {"measurement": "CC50 at 24 h", "setting": "[3]", "value": 35.2, "unit": "µM"}, {"measurement": "selectivity ratio", "setting": "[4]", "value": 3.44}, {"measurement": "IC50", "setting": "Mycobacterium marinum", "value": 3.22, "unit": "µM"}, {"measurement": "IC50", "setting": "[5]", "value": 0.43, "unit": "µM"}, {"measurement": "remaining at 0.25 h, 5 µM", "setting": "CYP450 [6]", "value": 100, "unit": "%"}, {"measurement": "remaining at 0.5 h, 5 µM", "setting": "CYP450 [7]", "value": 100, "unit": "%"}, {"measurement": "remaining at 1 h, 5 µM", "setting": "CYP450 [8]", "value": 100, "unit": "%"}, {"measurement": "remaining at 0.25 h, 5 µM", "setting": "UGT [9]", "value": 79, "unit": "%"}, {"measurement": "remaining at 0.5 h, 5 µM", "setting": "UGT [10]", "value": 76, "unit": "%"}, {"measurement": "remaining at 1 h, 5 µM", "setting": "UGT [11]", "value": 60, "unit": "%"}, {"measurement": "remaining at 0.25 h, 5 µM", "setting": "CYP450 [12]", "value": 100, "unit": "%"}, {"measurement": "remaining at 0.5 h, 5 µM", "setting": "CYP450 [13]", "value": 100, "unit": "%"}, {"measurement": "remaining at 1 h, 5 µM", "setting": "CYP450 [14]", "value": 100, "unit": "%"}, {"measurement": "remaining at 0.25 h, 5 µM", "setting": "UGT [15]", "value": 89, "unit": "%"}, {"measurement": "remaining at 0.5 h, 5 µM", "setting": "UGT [16]", "value": 88, "unit": "%"}, {"measurement": "remaining at 1 h, 5 µM", "setting": "UGT [17]", "value": 73, "unit": "%"}]}]}
